Experimental data published in ChEMBL document CHEMBL4689842, “EUbOPEN Chemogenomics Library wave 1” (2021).
Several values for one entry are separate records, joined by “and”; a condition that tells them apart may be missing. Identical values can stand only once.

System: Fibroblast
Assay: Multiplex assay against human fibroblast
Assay type: toxicity, cell-based
In short: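 Live cells carried four stains from seeding: Hoechst33342, BioTracker Green Microtubule Cytoskeleton Dye, MitoTracker Red and Annexin V Alexa Fluor 680. They were imaged on a CQ1 microscope at 37°C and 5% CO2 after compound addition. Using CellPathfinder machine-learning gating, cells were split into Hoechst high-intensity objects or normal cells, normal cells into healthy, pyknosed or fragmented nuclei, and pyknosed cells into mitotic or apoptotic; tubulin, mitochondrial-mass and membrane-permeability phenotypes are per cents of healthy-nucleus cells.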

[1] = 12 h, 1 µM, compound concentration 1 uM, replicate 1
[2] = 12 h, 1 µM, compound concentration 1 uM, replicate 2
[3] = 12 h, 10 µM, compound concentration 10 uM, replicate 1
[4] = 12 h, 10 µM, compound concentration 10 uM, replicate 2
[5] = 24 h, 1 µM, compound concentration 1 uM, replicate 1
[6] = 24 h, 1 µM, compound concentration 1 uM, replicate 2
[7] = 24 h, 10 µM, compound concentration 10 uM, replicate 1
[8] = 24 h, 10 µM, compound concentration 10 uM, replicate 2
[9] = 48 h, 10 µM, compound concentration 10 uM, replicate 1
[10] = 48 h, 10 µM, compound concentration 10 uM, replicate 2

Q: How did the “Population Apoptotic (%)” value [1] turn out when `Cc1c(Nc2ccc(S(=O)(=O)N3CCN(C)CC3)cc2F)nc2ccc(-c3cnn(C4CC4)c3)cn2c1=O` was run?
A: Its value is 66%.

Q: And the “Population Fragmented Nuclei (%)” value [1]?
A: Its value is 29%.

Q: And the “Population Healthy Nuclei (%)” value [1]?
A: The value was 57%.

Q: What about the “Population Hoechst High Intensity Objects (%)” value [1] of the same molecule?
A: The value was 11%.

Q: What about the “Population Membrane Permeable-Phenotype (%)” value [1] of the same molecule?
A: Its value is 9%.

Q: What about the “Population Mitochondria Different-Phenotype (%)” value [1] of the same molecule?
A: The value was 4%.

Q: What about the “Population Mitotic Cells (%)” value [1] of the same molecule?
A: The value was 33%.

Q: And the “Population Normal (%)” value [1]?
A: Its value is 88%.

Q: And the “Population Pyknosed Nuclei (%)” value [1]?
A: The value was 12%.

Q: And the “Population Tubulin-Different-Phenotype (%)” value [1]?
A: Its value is 4%.

Q: What about the “Total Cell Count” value [1] of the same molecule?
A: Its value is 222.

Q: And the “Population Apoptotic (%)” value [2]?
A: The value was 50%.

Q: What about the “Population Fragmented Nuclei (%)” value [2] of the same molecule?
A: Its value is 49%.

Q: What about the “Population Healthy Nuclei (%)” value [2] of the same molecule?
A: Its value is 40%.

Q: And the “Population Hoechst High Intensity Objects (%)” value [2]?
A: Its value is 24%.

Q: And the “Population Membrane Permeable-Phenotype (%)” value [2]?
A: The value was 0%.

Q: And the “Population Mitochondria Different-Phenotype (%)” value [2]?
A: Its value is 0%.

Q: What about the “Population Mitotic Cells (%)” value [2] of the same molecule?
A: The value was 50%.

Q: What about the “Population Normal (%)” value [2] of the same molecule?
A: The value was 75%.

Q: What about the “Population Pyknosed Nuclei (%)” value [2] of the same molecule?
A: The value was 10%.

Q: What about the “Population Tubulin-Different-Phenotype (%)” value [2] of the same molecule?
A: Its value is 0%.

Q: What about the “Total Cell Count” value [2] of the same molecule?
A: The value was 73.

Q: What about the “Population Apoptotic (%)” value [3] of the same molecule?
A: The value was 67% and 50%.

Q: And the “Population Fragmented Nuclei (%)” value [3]?
A: Its value is 32% and 29%.

Q: What about the “Population Healthy Nuclei (%)” value [3] of the same molecule?
A: Its value is 39% and 54%.

Q: And the “Population Hoechst High Intensity Objects (%)” value [3]?
A: The value was 45% and 41%.

Q: What about the “Population Membrane Permeable-Phenotype (%)” value [3] of the same molecule?
A: Its value is 19% and 13%.

Q: What about the “Population Mitochondria Different-Phenotype (%)” value [3] of the same molecule?
A: Its value is 3% and 4%.

Q: And the “Population Mitotic Cells (%)” value [3]?
A: The value was 32% and 50%.

Q: What about the “Population Normal (%)” value [3] of the same molecule?
A: The value was 54% and 58%.

Q: What about the “Population Pyknosed Nuclei (%)” value [3] of the same molecule?
A: Its value is 27% and 16%.

Q: And the “Population Tubulin-Different-Phenotype (%)” value [3]?
A: Its value is 30% and 20%.

Q: And the “Total Cell Count” value [3]?
A: The value was 373 and 542.

Q: And the “Population Apoptotic (%)” value [4]?
A: The value was 78% and 64%.

Q: And the “Population Fragmented Nuclei (%)” value [4]?
A: Its value is 34% and 56%.

Q: What about the “Population Healthy Nuclei (%)” value [4] of the same molecule?
A: Its value is 42%.

Q: What about the “Population Hoechst High Intensity Objects (%)” value [4] of the same molecule?
A: Its value is 79% and 58%.

Q: And the “Population Membrane Permeable-Phenotype (%)” value [4]?
A: Its value is 11% and 8%.

Q: What about the “Population Mitotic Cells (%)” value [4] of the same molecule?
A: Its value is 21% and 35%.

Q: And the “Population Normal (%)” value [4]?
A: Its value is 20% and 41%.

Q: What about the “Population Tubulin-Different-Phenotype (%)” value [4] of the same molecule?
A: Its value is 6% and 8%.

Q: What about the “Population Apoptotic (%)” value [5] of the same molecule?
A: Its value is 85%.

Q: And the “Population Fragmented Nuclei (%)” value [5]?
A: Its value is 26%.

Q: And the “Population Healthy Nuclei (%)” value [5]?
A: Its value is 60%.

Q: And the “Population Hoechst High Intensity Objects (%)” value [5]?
A: Its value is 12%.

Q: And the “Population Membrane Permeable-Phenotype (%)” value [5]?
A: The value was 5%.

Q: What about the “Population Mitochondria Different-Phenotype (%)” value [5] of the same molecule?
A: Its value is 2%.

Q: And the “Population Mitotic Cells (%)” value [5]?
A: The value was 14%.

Q: And the “Population Normal (%)” value [5]?
A: The value was 87%.

Q: What about the “Population Pyknosed Nuclei (%)” value [5] of the same molecule?
A: Its value is 13%.

Q: And the “Population Tubulin-Different-Phenotype (%)” value [5]?
A: Its value is 4%.

Q: What about the “Total Cell Count” value [5] of the same molecule?
A: Its value is 230.

Q: What about the “Population Apoptotic (%)” value [6] of the same molecule?
A: The value was 80%.

Q: And the “Population Fragmented Nuclei (%)” value [6]?
A: The value was 58%.

Q: What about the “Population Healthy Nuclei (%)” value [6] of the same molecule?
A: The value was 34%.

Q: What about the “Population Hoechst High Intensity Objects (%)” value [6] of the same molecule?
A: The value was 20%.

Q: What about the “Population Membrane Permeable-Phenotype (%)” value [6] of the same molecule?
A: The value was 8%.

Q: And the “Population Mitochondria Different-Phenotype (%)” value [6]?
A: The value was 12%.

Q: What about the “Population Mitotic Cells (%)” value [6] of the same molecule?
A: Its value is 20%.

Q: And the “Population Normal (%)” value [6]?
A: Its value is 79%.

Q: What about the “Population Pyknosed Nuclei (%)” value [6] of the same molecule?
A: The value was 6%.

Q: What about the “Population Tubulin-Different-Phenotype (%)” value [6] of the same molecule?
A: The value was 8%.

Q: And the “Total Cell Count” value [6]?
A: The value was 91.

Q: And the “Population Apoptotic (%)” value [7]?
A: Its value is 46% and 54%.

Q: And the “Population Fragmented Nuclei (%)” value [7]?
A: The value was 40% and 29%.

Q: And the “Population Healthy Nuclei (%)” value [7]?
A: The value was 46% and 57%.

Q: And the “Population Hoechst High Intensity Objects (%)” value [7]?
A: Its value is 42% and 34%.

Q: What about the “Population Membrane Permeable-Phenotype (%)” value [7] of the same molecule?
A: Its value is 21%.

Q: And the “Population Mitotic Cells (%)” value [7]?
A: The value was 53% and 45%.

Q: What about the “Population Normal (%)” value [7] of the same molecule?
A: The value was 57% and 65%.

Q: And the “Population Pyknosed Nuclei (%)” value [7]?
A: The value was 13%.

Q: And the “Population Tubulin-Different-Phenotype (%)” value [7]?
A: The value was 37% and 21%.

Q: And the “Total Cell Count” value [7]?
A: Its value is 395 and 524.

Q: And the “Population Apoptotic (%)” value [8]?
A: Its value is 60% and 68%.

Q: And the “Population Fragmented Nuclei (%)” value [8]?
A: Its value is 58% and 33%.

Q: And the “Population Healthy Nuclei (%)” value [8]?
A: The value was 37% and 44%.

Q: And the “Population Hoechst High Intensity Objects (%)” value [8]?
A: Its value is 58% and 77%.

Q: And the “Population Membrane Permeable-Phenotype (%)” value [8]?
A: Its value is 13% and 9%.

Q: What about the “Population Mitochondria Different-Phenotype (%)” value [8] of the same molecule?
A: The value was 23% and 0%.

Q: And the “Population Mitotic Cells (%)” value [8]?
A: Its value is 40% and 31%.

Q: What about the “Population Normal (%)” value [8] of the same molecule?
A: The value was 41% and 22%.

Q: What about the “Population Apoptotic (%)” value [9] of the same molecule?
A: The value was 57%.

Q: What about the “Population Fragmented Nuclei (%)” value [9] of the same molecule?
A: Its value is 39%.

Q: And the “Population Healthy Nuclei (%)” value [9]?
A: The value was 47%.

Q: And the “Population Hoechst High Intensity Objects (%)” value [9]?
A: Its value is 43%.

Q: What about the “Population Membrane Permeable-Phenotype (%)” value [9] of the same molecule?
A: Its value is 14%.

Q: And the “Population Mitochondria Different-Phenotype (%)” value [9]?
A: Its value is 1%.

Q: And the “Population Mitotic Cells (%)” value [9]?
A: Its value is 42%.

Q: And the “Population Normal (%)” value [9]?
A: The value was 56%.

Q: And the “Population Pyknosed Nuclei (%)” value [9]?
A: Its value is 13%.

Q: And the “Population Tubulin-Different-Phenotype (%)” value [9]?
A: The value was 31%.

Q: What about the “Total Cell Count” value [9] of the same molecule?
A: The value was 344.

Q: What about the “Population Apoptotic (%)” value [10] of the same molecule?
A: Its value is 60%.

Q: And the “Population Healthy Nuclei (%)” value [10]?
A: The value was 57%.

Q: What about the “Population Hoechst High Intensity Objects (%)” value [10] of the same molecule?
A: The value was 19%.

Q: And the “Population Membrane Permeable-Phenotype (%)” value [10]?
A: The value was 16%.

Q: And the “Population Mitotic Cells (%)” value [10]?
A: Its value is 40%.

Q: And the “Population Normal (%)” value [10]?
A: The value was 80%.

Q: What about the “Population Pyknosed Nuclei (%)” value [10] of the same molecule?
A: Its value is 3%.

Q: And the “Population Tubulin-Different-Phenotype (%)” value [10]?
A: The value was 24%.

Q: What about the “Total Cell Count” value [10] of the same molecule?
A: Its value is 159.
